Measurements as given in ChEMBL document CHEMBL3862011, “Neuroprotective effects of benzyloxy substituted small molecule monoamine oxidase B inhibitors in Parkinson's disease” (Bioorg Med Chem, 2016).

Target: T1, Amine oxidase [flavin-containing] A (Homo sapiens, UniProt P21397)
T1 sequence (P21397 whole entry): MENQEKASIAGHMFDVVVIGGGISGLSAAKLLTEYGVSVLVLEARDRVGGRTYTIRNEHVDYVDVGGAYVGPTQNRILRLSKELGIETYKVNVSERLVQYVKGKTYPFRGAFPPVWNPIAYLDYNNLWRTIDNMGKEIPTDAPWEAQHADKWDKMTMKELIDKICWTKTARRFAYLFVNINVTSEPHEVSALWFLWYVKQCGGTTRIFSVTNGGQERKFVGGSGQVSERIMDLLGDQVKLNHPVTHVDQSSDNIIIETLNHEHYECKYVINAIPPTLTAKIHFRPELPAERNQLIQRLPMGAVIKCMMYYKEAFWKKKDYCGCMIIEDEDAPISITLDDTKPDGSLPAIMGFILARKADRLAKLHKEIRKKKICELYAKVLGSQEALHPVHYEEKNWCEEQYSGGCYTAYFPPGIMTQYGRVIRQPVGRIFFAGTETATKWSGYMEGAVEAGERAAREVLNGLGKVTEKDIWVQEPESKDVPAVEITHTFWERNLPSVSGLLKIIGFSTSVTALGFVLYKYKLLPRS
Assay: not given
Settings: not given
For CC1(C)CC(=O)c2ccc(OCc3ccc(F)cc3)cc2O1, the IC50 was greater than 100 µM. Compound O=C1CCCc2cc(OCc3ccc(F)cc3)ccc21 has an IC50 of 1.29 µM. O=c1ccoc2cc(OCc3cccc(Cl)c3)ccc12 gave an IC50 of 23.6 µM. Compound O=C1OCc2cc(OCc3ccc(C(F)(F)F)cc3)ccc21 has an IC50 of 9.24 µM. Work on CC(=O)c1ccc(OCc2cccc(F)c2)cc1O yielded an IC50 greater than 100 µM. CC(=O)c1ccc(OCc2cccc(Cl)c2)cc1O gave an IC50 of 48 µM. CC(=O)c1ccc(OCc2cccc(Cl)c2)cc1F showed an IC50 greater than 100 µM. Work on CC(=O)c1ccc(OCc2ccc(F)cc2)cc1F yielded an IC50 greater than 100 µM. O=c1ccoc2ccc(OCc3ccc(Cl)cc3)cc12 showed an IC50 of 4.52 µM. In the case of CC(=O)c1ccc(OCc2ccc(F)cc2)cc1, the IC50 is reported as greater than 100 µM.

Target: T1, Amine oxidase [flavin-containing] A
Assay: Inhibition of recombinant human MAO-A using kynuramine as substrate assessed as decrease in 4-hydroxyquinoline production incubated for 20 mins by fluorescence spectrophotometry
Settings: not given
With CC(=O)c1ccc(OCc2cccc(F)c2)cc1O the IC50 was 50.7 µM. For CC(=O)c1ccc(OCc2cccc(Cl)c2)cc1O, the IC50 was 17.7 µM.

System: not listed separately
Assay: in vitro
Settings: PAMPA
Compound CC1(C)CC(=O)c2ccc(OCc3ccc(F)cc3)cc2O1 has a Papp at 16 h, 100 ug/ml of 9.71 ×10⁻⁶ cm/s. Compound CC(=O)c1ccc(OCc2cccc(F)c2)cc1O has a Papp at 16 h, 100 ug/ml of 15.9 ×10⁻⁶ cm/s.

System: not listed separately
Assay: Cytotoxicity against rat PC12 cells assessed as cell survival at 20 uM after 72 hrs by MTT assay relative to control
Format: toxicity, PC-12
Settings: read-out: Survival
CC(=O)c1cccc(OCc2ccc(Cl)cc2)c1 gave a viability at 72 h, 20 µM of 102%. For C#CCN[C@@H]1CCc2ccccc21 [RASAGILINE], the viability at 72 h, 20 µM was 101%. For Cc1c(C)c2ccc(OCc3cccc(F)c3)cc2oc1=O, the viability at 72 h, 20 µM was 108%. Cc1c(C)c2ccc(OCc3ccc(Cl)cc3)cc2oc1=O gave a viability at 72 h, 20 µM of 104%. Compound Cc1c(C)c2ccc(OCc3ccc(F)c(F)c3)cc2oc1=O has a viability at 72 h, 20 µM of 102%. Compound O=C1CCOc2cc(OCc3ccc(Cl)cc3)ccc21 has a viability at 72 h, 20 µM of 115%. Work on CC1(C)CC(=O)c2ccc(OCc3ccc(F)cc3)cc2O1 yielded a viability at 72 h, 20 µM of 122%. In the case of O=c1ccoc2cc(OCc3cccc(Cl)c3)ccc12, the viability at 72 h, 20 µM is reported as 119%. O=C1OCc2cc(OCc3ccc(C(F)(F)F)cc3)ccc21 gave a viability at 72 h, 20 µM of 87.2%. With CC(=O)c1ccc(OCc2cccc(F)c2)cc1O the viability at 72 h, 20 µM was 115%. Work on CC(=O)c1ccc(OCc2cccc(Cl)c2)cc1O yielded a viability at 72 h, 20 µM of 112%. For CC(=O)c1ccc(OCc2ccc(F)cc2)cc1F, the viability at 72 h, 20 µM was 123%. O=c1ccoc2ccc(OCc3ccc(Cl)cc3)cc12 showed a viability at 72 h, 20 µM of 108%. Compound CC(=O)c1ccc(OCc2ccc(F)cc2)cc1 has a viability at 72 h, 20 µM of 123%.

System: not listed separately
Assay: Neuroprotective activity against 6-OHDA-induced toxicity in rat PC12 cells assessed as cell survival at 20 uM preincubated for 24 hrs followed by 6-OHDA addition measured after 24 hrs by MTT assay relative to control
Format: functional
Settings: PC-12, read-out: Survival
Procedure, shortened: (§1)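 PC12 cells seeded 5×10^3/well, after 24 h given compound at 20 μM for 24 h at 37 °C, then exposed to 6-OHDA (40 μM) or rotenone (1 μM) for 24 h. […] Mean ± SEM of three independent experiments.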
Work on CC(=O)c1cccc(OCc2ccc(Cl)cc2)c1 yielded a viability at 20 µM of 132%. C#CCN[C@@H]1CCc2ccccc21 [RASAGILINE] gave a viability at 20 µM of 135%. Cc1c(C)c2ccc(OCc3cccc(F)c3)cc2oc1=O showed a viability at 20 µM of 130%. Compound Cc1c(C)c2ccc(OCc3ccc(Cl)cc3)cc2oc1=O has a viability at 20 µM of 114%. Cc1c(C)c2ccc(OCc3ccc(F)c(F)c3)cc2oc1=O gave a viability at 20 µM of 138%. For O=C1CCOc2cc(OCc3ccc(Cl)cc3)ccc21, the viability at 20 µM was 143%. For CC1(C)CC(=O)c2ccc(OCc3ccc(F)cc3)cc2O1, the viability at 20 µM was 148%. With O=C1CCCc2cc(OCc3ccc(F)cc3)ccc21 the viability at 20 µM was 139%. With O=c1ccoc2cc(OCc3cccc(Cl)c3)ccc12 the viability at 20 µM was 117%. With O=C1OCc2cc(OCc3ccc(C(F)(F)F)cc3)ccc21 the viability at 20 µM was 125%. For CC(=O)c1ccc(OCc2cccc(F)c2)cc1O, the viability at 20 µM was 133%. CC(=O)c1ccc(OCc2cccc(Cl)c2)cc1O showed a viability at 20 µM of 134%. In the case of CC(=O)c1ccc(OCc2cccc(Cl)c2)cc1F, the viability at 20 µM is reported as 133%. Work on CC(=O)c1ccc(OCc2ccc(F)cc2)cc1F yielded a viability at 20 µM of 105%. In the case of O=c1ccoc2ccc(OCc3ccc(Cl)cc3)cc12, the viability at 20 µM is reported as 122%. In the case of CC(=O)c1ccc(OCc2ccc(F)cc2)cc1, the viability at 20 µM is reported as 116%.

System: not listed separately
Assay: Cytotoxicity against rat PC12 cells assessed as cell survival at 100 uM after 24 hrs by MTT assay relative to control
Format: toxicity, PC-12
Settings: read-out: Survival
With CC(=O)c1cccc(OCc2ccc(Cl)cc2)c1 the viability at 24 h, 100 µM was 117%. For C#CCN[C@@H]1CCc2ccccc21 [RASAGILINE], the viability at 24 h, 100 µM was 86.9%. For Cc1c(C)c2ccc(OCc3cccc(F)c3)cc2oc1=O, the viability at 24 h, 100 µM was 109%. Cc1c(C)c2ccc(OCc3ccc(Cl)cc3)cc2oc1=O gave a viability at 24 h, 100 µM of 106%. Compound Cc1c(C)c2ccc(OCc3ccc(F)c(F)c3)cc2oc1=O has a viability at 24 h, 100 µM of 106%. O=C1CCOc2cc(OCc3ccc(Cl)cc3)ccc21 showed a viability at 24 h, 100 µM of 98.6%. In the case of CC1(C)CC(=O)c2ccc(OCc3ccc(F)cc3)cc2O1, the viability at 24 h, 100 µM is reported as 96.2%. With O=C1CCCc2cc(OCc3ccc(F)cc3)ccc21 the viability at 24 h, 100 µM was 83.3%. Compound O=c1ccoc2cc(OCc3cccc(Cl)c3)ccc12 has a viability at 24 h, 100 µM of 73.5%. CC(=O)c1ccc(OCc2cccc(F)c2)cc1O gave a viability at 24 h, 100 µM of 107%. Work on CC(=O)c1ccc(OCc2cccc(Cl)c2)cc1O yielded a viability at 24 h, 100 µM of 110%. Work on CC(=O)c1ccc(OCc2cccc(Cl)c2)cc1F yielded a viability at 24 h, 100 µM of 108%. Work on CC(=O)c1ccc(OCc2ccc(F)cc2)cc1F yielded a viability at 24 h, 100 µM of 106%. For O=c1ccoc2ccc(OCc3ccc(Cl)cc3)cc12, the viability at 24 h, 100 µM was 85%. CC(=O)c1ccc(OCc2ccc(F)cc2)cc1 showed a viability at 24 h, 100 µM of 105%.

System: not listed separately
Assay: Neuroprotective activity against rotenone-induced toxicity in rat PC12 cells assessed as cell survival at 20 uM preincubated for 24 hrs followed by rotenone addition measured after 24 hrs by MTT assay relative to control
Format: functional
Settings: PC-12, read-out: Survival
Procedure, shortened: as §1
Work on CC(=O)c1cccc(OCc2ccc(Cl)cc2)c1 yielded a viability at 20 µM of 109%. In the case of C#CCN[C@@H]1CCc2ccccc21 [RASAGILINE], the viability at 20 µM is reported as 109%. Cc1c(C)c2ccc(OCc3cccc(F)c3)cc2oc1=O gave a viability at 20 µM of 115%. Cc1c(C)c2ccc(OCc3ccc(Cl)cc3)cc2oc1=O gave a viability at 20 µM of 119%. For Cc1c(C)c2ccc(OCc3ccc(F)c(F)c3)cc2oc1=O, the viability at 20 µM was 117%. O=C1CCOc2cc(OCc3ccc(Cl)cc3)ccc21 showed a viability at 20 µM of 111%. With CC1(C)CC(=O)c2ccc(OCc3ccc(F)cc3)cc2O1 the viability at 20 µM was 111%. Work on O=C1CCCc2cc(OCc3ccc(F)cc3)ccc21 yielded a viability at 20 µM of 95.9%. With O=c1ccoc2cc(OCc3cccc(Cl)c3)ccc12 the viability at 20 µM was 101%. Compound O=C1OCc2cc(OCc3ccc(C(F)(F)F)cc3)ccc21 has a viability at 20 µM of 111%. With CC(=O)c1ccc(OCc2cccc(F)c2)cc1O the viability at 20 µM was 106%. CC(=O)c1ccc(OCc2cccc(Cl)c2)cc1O gave a viability at 20 µM of 93.3%. Work on CC(=O)c1ccc(OCc2cccc(Cl)c2)cc1F yielded a viability at 20 µM of 112%. CC(=O)c1ccc(OCc2ccc(F)cc2)cc1F showed a viability at 20 µM of 114%. Compound O=c1ccoc2ccc(OCc3ccc(Cl)cc3)cc12 has a viability at 20 µM of 115%. Compound CC(=O)c1ccc(OCc2ccc(F)cc2)cc1 has a viability at 20 µM of 88.6%.
